Measured values as given in ChEMBL document CHEMBL4007420, “Structural Optimization and Pharmacological Evaluation of Inhibitors Targeting Dual-Specificity Tyrosine Phosphorylation-Regulated Kinases (DYRK) and CDC-like kinases (CLK) in Glioblastoma” (J Med Chem, 2017).
Calls of active or inactive are those of the source. The calls are words filed in the database; no cut-off is given here.

Tests used:
U-251 [1] = assay: Antimigratory activity in human U251 cells assessed as velocity of migration at 5 uM measured up to 20 hrs by wound scratch assay (reference value: 2159 to 2653 micrometer/hr); format: functional
How it was run: (§1)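 Wound-healing migration assay: cell movement across the wound is measured as velocity (µm/h). Compounds were tested at 0, 1.0, 5.0 and 10.0 µM. Values are mean ± SEM of 3 independent experiments.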

[2] = Cytotoxicity against patient-derived RN1 cells assessed as reduction in cell viability after 3 days by Alamar blue assay; format: functional, cell-based; conditions: Homo sapiens, RN1, 72 h
How it was run: (§2)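 The patient-derived glioblastoma lines were grown as stem cells under defined conditions to keep the phenotype and genotype of the resected tumours. Viability after treatment was read with Alamar blue.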

A 172 [3] = assay: Antimigratory activity in human A172 cells assessed as velocity of migration at 10 uM measured up to 20 hrs by wound scratch assay (reference value: 2650 to 3123 micrometer/hr); format: functional; how it was run: as §1
[4] = Cytotoxicity against patient-derived SJH1 cells assessed as reduction in cell viability after 3 days by Alamar blue assay; format: functional, cell-based; conditions: Homo sapiens, SJH1, 72 h; how it was run: as §2
[5] = biological target: Dual specificity tyrosine-phosphorylation-regulated kinase 1B (Homo sapiens, UniProt Q9Y463); assay: Inhibition of DYRK1B (unknown origin) using woodtide as substrate after 40 mins in presence of [gamma-33P]ATP by microbeta scintillation counting
A 172 [6] = assay: Cytotoxicity against human A172 cells assessed as reduction in cell viability after 3 days by Alamar blue assay; format: functional, cell-based; conditions: A 172, 72 h
[7] = biological target: Dual specificity protein kinase CLK1 (Homo sapiens, UniProt P49759); assay: Inhibition of CLK1 (unknown origin) using KKGRSRSRSRSRSR as substrate after 40 mins in presence of [gamma-33P]ATP by microbeta scintillation counting
How it was run: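 CLK1 was assayed with RS peptide substrate at 100 µM ATP.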

[8] = Antimigratory activity in patient-derived RN1 cells assessed as velocity of migration at 5 uM measured up to 20 hrs by wound scratch assay (reference value: 937 to 1174 micrometer/hr); format: functional, Homo sapiens; how it was run: as §1
U-251 [9] = assay: Antimigratory activity in human U251 cells assessed as velocity of migration at 10 uM measured up to 20 hrs by wound scratch assay (reference value: 2159 to 2653 micrometer/hr); format: functional; how it was run: as §1
U-251 [10] = assay: Antiinvasive activity in human U251 cells assessed as velocity of invasion at 5 uM measured up to 20 hrs by matrigel assay (reference value: 1151 to 1710 micrometer/hr); format: functional
Homo sapiens = species: Homo sapiens; assay: Inhibition of tubulin (unknown origin) polymerization
A 172 [11] = assay: Antiinvasive activity in human A172 cells assessed as velocity of invasion at 5 uM measured up to 20 hrs by matrigel assay (reference value: 2659 to 3047 micrometer/hr); format: functional
U-251 [12] = assay: Antiinvasive activity in human U251 cells assessed as velocity of invasion at 1 uM measured up to 20 hrs by matrigel assay (reference value: 1151 to 1710 micrometer/hr); format: functional
[13] = biological target: T1, Dual specificity tyrosine-phosphorylation-regulated kinase 2 (Homo sapiens, UniProt Q92630); assay: Inhibition of DYRK2 (unknown origin) using woodtide as substrate after 40 mins in presence of [gamma-33P]ATP by microbeta scintillation counting
T1 sequence (Q92630 whole entry): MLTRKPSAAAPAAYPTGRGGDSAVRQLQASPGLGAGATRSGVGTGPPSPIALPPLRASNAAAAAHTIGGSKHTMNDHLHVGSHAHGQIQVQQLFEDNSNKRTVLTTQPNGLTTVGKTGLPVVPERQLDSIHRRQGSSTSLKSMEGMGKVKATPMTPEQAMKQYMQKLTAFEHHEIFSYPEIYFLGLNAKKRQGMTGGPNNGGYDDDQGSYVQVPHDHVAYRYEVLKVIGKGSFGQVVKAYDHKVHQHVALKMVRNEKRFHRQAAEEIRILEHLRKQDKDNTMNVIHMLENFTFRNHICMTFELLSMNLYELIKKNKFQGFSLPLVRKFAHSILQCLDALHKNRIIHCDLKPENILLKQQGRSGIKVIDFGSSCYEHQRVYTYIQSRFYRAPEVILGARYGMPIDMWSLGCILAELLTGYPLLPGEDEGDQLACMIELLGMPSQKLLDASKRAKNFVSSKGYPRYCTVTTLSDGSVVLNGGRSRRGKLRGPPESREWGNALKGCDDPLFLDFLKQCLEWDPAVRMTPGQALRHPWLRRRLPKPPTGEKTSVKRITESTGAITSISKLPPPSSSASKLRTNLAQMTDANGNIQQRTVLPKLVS

A 172 [14] = assay: Antimigratory activity in human A172 cells assessed as velocity of migration at 5 uM measured up to 20 hrs by wound scratch assay (reference value: 2650 to 3123 micrometer/hr); format: functional; how it was run: as §1
U-251 [15] = assay: Antiinvasive activity in human U251 cells assessed as velocity of invasion at 10 uM measured up to 20 hrs by matrigel assay (reference value: 1151 to 1710 micrometer/hr); format: functional
A 172 [16] = assay: Antiinvasive activity in human A172 cells assessed as velocity of invasion at 10 uM measured up to 20 hrs by matrigel assay (reference value: 2659 to 3047 micrometer/hr); format: functional
[17] = Antimigratory activity in patient-derived RN1 cells assessed as velocity of migration at 10 uM measured up to 20 hrs by wound scratch assay (reference value: 937 to 1174 micrometer/hr); format: functional, Homo sapiens; how it was run: as §1
A 172 [18] = assay: Antiinvasive activity in human A172 cells assessed as velocity of invasion at 1 uM measured up to 20 hrs by matrigel assay (reference value: 2659 to 3047 micrometer/hr); format: functional
[19] = Antimigratory activity in patient-derived RN1 cells assessed as velocity of migration at 1 uM measured up to 20 hrs by wound scratch assay (reference value: 937 to 1174 micrometer/hr); format: functional, Homo sapiens; how it was run: as §1
RN1 = assay: (§3) Anticlonogenic activity against patient-derived RN1 cells after 10 to 12 days by toluidine blue staining based assay; format: functional, cell-based; conditions: Homo sapiens
How it was run: (§4)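 Cells were exposed to compound for 10 days, then colonies were fixed, stained with Toluidine Blue and counted. […] Values are mean ± SEM of 3 independent experiments, each in duplicate, with one-way ANOVA and Dunnett's test against vehicle.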

[20] = as §3; format: functional, cell-based, Homo sapiens; how it was run: as §4
[21] = Cytotoxicity against patient-derived WK1 cells assessed as reduction in cell viability after 5 days by Alamar blue assay; format: functional, cell-based; conditions: Homo sapiens, WK1, 120 h; how it was run: as §2
U-251 [22] = assay: Antimigratory activity in human U251 cells assessed as velocity of migration at 1 uM measured up to 20 hrs by wound scratch assay (reference value: 2159 to 2653 micrometer/hr); format: functional; how it was run: as §1
A 172 [23] = assay: Antimigratory activity in human A172 cells assessed as velocity of migration at 1 uM measured up to 20 hrs by wound scratch assay (reference value: 2650 to 3123 micrometer/hr); format: functional; how it was run: as §1
U-251 [24] = assay: Cytotoxicity against human U251 cells assessed as reduction in cell viability after 3 days by Alamar blue assay; format: functional, cell-based; conditions: U-251, 72 h
[25] = Cytotoxicity against patient-derived JK2 cells assessed as reduction in cell viability after 3 days by Alamar blue assay; format: functional, cell-based; conditions: Homo sapiens, JK2, 72 h; how it was run: as §2
[26] = biological target: Dual specificity tyrosine-phosphorylation-regulated kinase 1A (Homo sapiens, UniProt Q13627); assay: Inhibition of DYRK1A (unknown origin) using woodtide as substrate after 10 mins in presence of [gamma-33P]ATP by microbeta scintillation counting
[27] = biological target: T2, Dual specificity tyrosine-phosphorylation-regulated kinase 4 (Homo sapiens, UniProt Q9NR20); assay: Inhibition of full-length recombinant human GST-tagged DYRK4 expressed in baculovirus infected insect cells using DYRKtide as substrate after 5 mins in presence of [gamma-33P]ATP by liquid scintillation counting
T2 sequence (Q9NR20 whole entry): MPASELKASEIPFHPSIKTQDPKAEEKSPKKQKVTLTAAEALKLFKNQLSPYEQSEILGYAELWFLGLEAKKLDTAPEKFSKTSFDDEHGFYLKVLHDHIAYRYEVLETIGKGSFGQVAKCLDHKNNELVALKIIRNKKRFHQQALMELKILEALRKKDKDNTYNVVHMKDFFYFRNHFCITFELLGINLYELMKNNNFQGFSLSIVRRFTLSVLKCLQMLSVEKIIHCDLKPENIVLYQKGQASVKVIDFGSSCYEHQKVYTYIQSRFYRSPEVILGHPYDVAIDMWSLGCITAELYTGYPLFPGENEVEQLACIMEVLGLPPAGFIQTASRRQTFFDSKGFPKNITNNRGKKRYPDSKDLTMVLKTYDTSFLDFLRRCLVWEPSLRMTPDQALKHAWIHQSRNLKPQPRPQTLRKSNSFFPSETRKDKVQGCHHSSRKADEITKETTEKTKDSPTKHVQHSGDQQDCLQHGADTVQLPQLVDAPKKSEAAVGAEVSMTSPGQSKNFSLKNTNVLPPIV

[28] = biological target: T3, Dual specificity tyrosine-phosphorylation-regulated kinase 3 (Homo sapiens, UniProt O43781); assay: Inhibition of full-length recombinant human GST-tagged DYRK3 expressed in Escherichia coli using woodtide as substrate after 30 mins in presence of [gamma-33P]ATP
T3 sequence (O43781 whole entry): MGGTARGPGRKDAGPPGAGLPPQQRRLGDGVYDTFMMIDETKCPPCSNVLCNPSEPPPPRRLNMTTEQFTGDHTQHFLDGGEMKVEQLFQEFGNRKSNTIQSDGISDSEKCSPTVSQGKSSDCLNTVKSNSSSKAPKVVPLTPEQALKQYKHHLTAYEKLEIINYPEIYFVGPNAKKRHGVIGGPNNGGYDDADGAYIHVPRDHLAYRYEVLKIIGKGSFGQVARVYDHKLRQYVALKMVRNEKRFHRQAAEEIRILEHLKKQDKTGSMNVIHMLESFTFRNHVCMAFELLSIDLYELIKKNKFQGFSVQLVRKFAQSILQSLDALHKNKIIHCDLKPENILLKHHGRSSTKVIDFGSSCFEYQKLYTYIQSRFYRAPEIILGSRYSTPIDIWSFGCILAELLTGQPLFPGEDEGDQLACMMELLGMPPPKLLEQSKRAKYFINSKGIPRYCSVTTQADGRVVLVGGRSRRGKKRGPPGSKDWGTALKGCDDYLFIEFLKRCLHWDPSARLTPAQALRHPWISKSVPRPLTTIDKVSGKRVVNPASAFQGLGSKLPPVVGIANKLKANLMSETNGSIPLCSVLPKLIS

Sequence of Dual specificity tyrosine-phosphorylation-regulated kinase 1B (Q9Y463 whole entry): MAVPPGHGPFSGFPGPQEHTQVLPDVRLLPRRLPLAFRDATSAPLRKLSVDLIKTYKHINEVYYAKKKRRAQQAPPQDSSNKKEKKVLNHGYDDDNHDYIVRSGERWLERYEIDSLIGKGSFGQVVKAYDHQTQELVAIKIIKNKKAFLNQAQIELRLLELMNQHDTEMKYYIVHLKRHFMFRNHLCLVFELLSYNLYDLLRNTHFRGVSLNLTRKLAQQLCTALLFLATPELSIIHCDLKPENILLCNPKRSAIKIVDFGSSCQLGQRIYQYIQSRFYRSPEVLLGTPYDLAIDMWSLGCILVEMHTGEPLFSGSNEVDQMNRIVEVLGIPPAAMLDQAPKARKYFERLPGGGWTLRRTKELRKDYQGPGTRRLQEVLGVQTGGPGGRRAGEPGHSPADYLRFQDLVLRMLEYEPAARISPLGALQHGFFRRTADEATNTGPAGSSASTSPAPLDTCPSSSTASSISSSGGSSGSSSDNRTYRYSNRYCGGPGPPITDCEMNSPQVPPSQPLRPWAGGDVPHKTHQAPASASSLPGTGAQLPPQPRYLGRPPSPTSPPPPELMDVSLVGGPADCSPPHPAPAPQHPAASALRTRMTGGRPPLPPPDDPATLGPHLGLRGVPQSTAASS
Sequence of Dual specificity protein kinase CLK1 (P49759 whole entry): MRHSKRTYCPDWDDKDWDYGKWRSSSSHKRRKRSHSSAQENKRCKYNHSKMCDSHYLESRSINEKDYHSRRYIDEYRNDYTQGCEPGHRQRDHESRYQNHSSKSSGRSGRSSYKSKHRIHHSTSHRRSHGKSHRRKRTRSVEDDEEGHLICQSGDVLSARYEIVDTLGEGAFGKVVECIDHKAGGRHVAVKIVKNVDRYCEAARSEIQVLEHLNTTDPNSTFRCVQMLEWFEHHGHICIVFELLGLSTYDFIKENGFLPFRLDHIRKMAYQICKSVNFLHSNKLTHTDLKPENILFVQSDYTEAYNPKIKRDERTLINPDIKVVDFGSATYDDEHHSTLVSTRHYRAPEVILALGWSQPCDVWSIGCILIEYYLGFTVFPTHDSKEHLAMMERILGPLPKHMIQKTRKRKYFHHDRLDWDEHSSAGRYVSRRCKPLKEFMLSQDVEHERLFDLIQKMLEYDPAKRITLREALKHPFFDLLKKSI

SMILES | Activity (U-251 [1]) | EC50 [2] | Activity (A 172 [3]) | EC50 [4] | IC50 [5] | EC50 (A 172 [6]) | IC50 [7] | Activity [8] | Activity (U-251 [9]) | Activity (U-251 [10]) | inhibition (Homo sapiens) | Activity (A 172 [11]) | Activity (U-251 [12]) | IC50 [13] | Activity (A 172 [14]) | Activity (U-251 [15]) | Activity (A 172 [16]) | Activity [17] | Activity (A 172 [18]) | Activity [19] | also measured
CC(=O)Nc1ccc(-c2cnc3[nH]cc(-c4ccc(O)cc4)c3c2)cc1 | 173 um/hr | 2.1 µM | 651 um/hr | 5.1 µM | 0.038 µM | 1.6 to 4.6 µM | 0.035 µM | 210 um/hr | 111 um/hr | 34 um/hr | inactive | 2027 um/hr | 736 um/hr | 0.536 µM | 2296 um/hr | -118 um/hr | 1718 um/hr | 196 um/hr | 2731 um/hr | 332 um/hr | Activity (RN1): Dose-dependent effect; EC50 [20]: 2.1 µM; EC50 [21]: 0.9 µM; Activity (U-251 [22]): 1125 um/hr; Activity (A 172 [23]): 2891 um/hr; EC50 (U-251 [24]): 1.6 to 4.6 µM; EC50 [25]: 8.6 µM; IC50 [26]: 0.0066 µM
COc1ccc2c(c1)[nH]c1c(C)nccc12 [HARMINE] |  |  |  |  |  |  |  |  |  |  |  |  |  |  |  |  |  |  |  |  | IC50 [27]: 80 µM; IC50 [28]: 0.41 µM
Nc1ccc(-c2c[nH]c3ncc(-c4ccc(O)cc4)cc23)cc1 | 2370 um/hr | > 50 µM | 2827 um/hr | > 50 µM | > 1 µM | > 50 µM | > 1 µM | 929 um/hr | 2702 um/hr | 1481 um/hr | inactive | 2232 um/hr | 1451 um/hr | > 1 µM | 3065 um/hr | 1380 um/hr | 2707 um/hr | 791 um/hr | 2411 um/hr | 1070 um/hr | EC50 [21]: > 50 µM; Activity (U-251 [22]): 2331 um/hr; Activity (A 172 [23]): 3123 um/hr; EC50 (U-251 [24]): > 50 µM; EC50 [25]: > 50 µM; IC50 [26]: > 1 µM
